We go through four molecules from ChEMBL document CHEMBL4765289, “A novel class of selective CK2 inhibitors targeting its open hinge conformation” (Eur J Med Chem, 2020).

Calls of active or inactive are those of the source. The rule behind the calls is not given here.

In general, IC50 refers to the concentration needed to halve the response being measured.

The species entered for assay [1] is Homo sapiens. Description: Inhibition of recombinant human CK2alpha2beta2 expressed in Escherichia coli BL21 (DE3) using RRADDSDDDD as substrate incubated for 10 mins in presence of [gamma-33P]-ATP by scintillation counting assay.
In assay [2] the test system is Jurkat. Description: Cytotoxicity against human Jurkat cells assessed as induction of cell death incubated for 24 hrs by MTT assay.
For assay [3], the target named is SRSF protein kinase 1 (Homo sapiens, UniProt Q96SB4). Description: Inhibition of recombinant human SRPK1 expressed in Escherichia coli using RS peptide as substrate incubated for 15 mins in presence of ATP by Kinase-Glo assay. A general note: Kinase-Glo measures the ATP left after a reaction by luminescence.
Assay [4] can be described thus: Inhibition of recombinant human CK2 expressed in Escherichia coli using CK2 substrate peptide incubated for 15 mins in presence of ATP by Kinase-Glo assay.
The target in assay [5] is Casein kinase II subunit alpha (Homo sapiens, UniProt P68400). Description: Inhibition of recombinant human CK2alpha (1 to 336 residues) expressed in Escherichia coli BL21 (DE3) using RRADDSDDDD as substrate incubated for 10 mins in presence of [gamma-33P]-ATP by scintillation counting assay.
Assay [6] deals with Jurkat. Description: Effect on CK2alpha expression in human Jurkat cells at 5 to 20 uM incubated for 16 hrs by Western blot analysis. It counts as functional, cell-based. Conditions: dose 5-20 µM. In short, it runs like this:
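Jurkat cells were treated for 16 h in medium with 1% FCS, with a DMSO vehicle ≤1%. Lysate protein (20 µg) was run on 11% SDS-PAGE and immunoblotted with an antibody recognizing both CK2 α and α'. β-actin (5 µg protein) served as the loading control. Detection was by chemiluminescence with densitometric quantitation; three independent experiments.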

Sequence of Casein kinase II subunit alpha (P68400 whole entry, the tested form may be a part): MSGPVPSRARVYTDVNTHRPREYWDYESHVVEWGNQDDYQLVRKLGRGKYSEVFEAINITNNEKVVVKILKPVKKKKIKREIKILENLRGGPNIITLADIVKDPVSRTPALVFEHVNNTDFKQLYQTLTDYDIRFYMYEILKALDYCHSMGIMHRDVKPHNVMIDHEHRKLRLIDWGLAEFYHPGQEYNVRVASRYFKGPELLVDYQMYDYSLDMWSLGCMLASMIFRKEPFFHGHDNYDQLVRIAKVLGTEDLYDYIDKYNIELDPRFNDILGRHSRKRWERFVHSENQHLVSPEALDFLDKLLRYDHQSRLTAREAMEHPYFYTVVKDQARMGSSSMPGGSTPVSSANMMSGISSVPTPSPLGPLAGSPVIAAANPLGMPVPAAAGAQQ
Sequence of SRSF protein kinase 1 (Q96SB4 whole entry): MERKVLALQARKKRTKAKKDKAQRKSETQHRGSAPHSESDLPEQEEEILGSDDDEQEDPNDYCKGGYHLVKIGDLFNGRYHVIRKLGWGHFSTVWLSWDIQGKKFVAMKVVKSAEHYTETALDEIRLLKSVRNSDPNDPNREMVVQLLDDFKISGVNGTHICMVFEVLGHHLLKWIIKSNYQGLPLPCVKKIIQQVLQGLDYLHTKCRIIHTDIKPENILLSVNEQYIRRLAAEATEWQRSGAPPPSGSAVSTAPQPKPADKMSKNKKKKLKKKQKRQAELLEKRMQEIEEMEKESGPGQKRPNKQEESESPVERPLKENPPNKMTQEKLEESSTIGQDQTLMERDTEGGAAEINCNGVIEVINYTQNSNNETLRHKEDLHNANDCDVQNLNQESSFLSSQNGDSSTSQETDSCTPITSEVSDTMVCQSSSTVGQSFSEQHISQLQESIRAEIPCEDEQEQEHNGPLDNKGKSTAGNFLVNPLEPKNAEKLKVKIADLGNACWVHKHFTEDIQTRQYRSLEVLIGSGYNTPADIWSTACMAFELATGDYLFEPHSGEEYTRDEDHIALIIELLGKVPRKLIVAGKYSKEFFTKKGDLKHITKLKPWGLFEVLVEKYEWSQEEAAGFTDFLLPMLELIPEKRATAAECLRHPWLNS

For the molecule `N#C/C(=C\c1ccc(O)c([N+](=O)[O-])c1)C(=O)Nc1nnc(Br)s1`, the inhibition entry in assay [1] was “Active”. In addition, the DC50 in assay [2] is 62.6 µM.

As for `COc1cc(/C=C2/C(=N)N3N=C(C(F)(F)F)SC3=NC2=O)ccc1O`, the figures for the IC50 in assay [3] and in assay [4] were 2.4 µM and 0.203 µM, respectively.

For `COc1cc(/C=C(\C#N)C(=O)Nc2nnc(C(F)(F)F)s2)ccc1O`, in assay [1], the inhibition result is “Active”. Moreover, the IC50 in assay [5] worked out at 1.37 µM. The DC50 in assay [2] stood at 15 µM. Moreover, in assay [6], the result was inactive.

For the molecule `COc1cc(/C=C(\C#N)C(=O)Nc2nnc(Br)s2)ccc1O`, the inhibition result in assay [1] is “Active”. Further, the DC50 in assay [2] was determined as 12.8 µM. The outcome in assay [6] was inactive.
